Data on 13 compounds can be found in ChEMBL document CHEMBL3860076, “New inhibitors of tyrosyl-DNA phosphodiesterase I (Tdp 1) combining 7-hydroxycoumarin and monoterpenoid moieties” (Bioorg Med Chem, 2016).

Bounds are passed on as bounds.

Data set [1] addresses T1, Tyrosyl-DNA phosphodiesterase 1 (Homo sapiens, UniProt Q9NUW8). The data set can be described thus: Reversal of Tdp1-mediated drug resistance in human MCF7 cells assessed as camptothecin CC50 at 5 uM measured after 72 hrs by MTT assay (reference value: 1430 +/- 430 nM). The format is cell-based. In a few lines: (§1)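 MCF-7 cells, about 2000 per well, were pre-incubated for 24 h at 37 °C in IMDM (5% CO₂). They were then given graded camptothecin concentrations together with a fixed 5 μM coumarin. After 72 h, viable cells were measured by MTT. Camptothecin CC50 was estimated with and without the coumarin.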
(In general: Tetrazolium dyes change colour on reduction, which living cells bring about.)

For data set [2], the target named is T1, Tyrosyl-DNA phosphodiesterase 1.
Data set [3] can be described thus: Cytotoxicity against human MCF7 cells expressing Tdp1 assessed as reduction in cell viability up to 100 uM measured after 72 hrs by MTT assay. Particulars: mcf7, 72 h. The format is toxicity, cell-based. In a few lines: (§2)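 MCF-7 mammary adenocarcinoma cells, about 2000 per well, were pre-incubated for 24 h at 37 °C in IMDM (5% CO₂). They were then exposed to the coumarins over a dose series up to 100 μM. After 72 h, live cells were quantified by colorimetric MTT test. CC50 was read from the dose-response curve.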

Data set [4] deals with T1, Tyrosyl-DNA phosphodiesterase 1. The data set can be described thus: Reversal of Tdp1-mediated drug resistance in human MCF7 cells assessed as fold reduction in camptothecin CC50 at 5 uM measured after 72 hrs by MTT assay relative to camptothecin alone. The data set is classed as cell-based. The method, boiled down: as §1
Data set [5] can be described thus: Cytotoxicity against human MCF7 cells expressing Tdp1 assessed as reduction in cell viability measured after 72 hrs by MTT assay. The format is toxicity, cell-based. Particulars: for Activity: mcf7, 72 h. In a few lines:
as §2

A short description of data set [6]: Cytotoxicity against human RPMI8226 cells expressing low levels of Tdp1 assessed as reduction in cell viability up to 100 uM measured after 72 hrs by MTT assay. The data set is classed as toxicity, cell-based. Particulars: rpmi-8226, 72 h. In a few lines: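 RPMI 8226 human myeloma cells were seeded at about 2000 per well and treated with the coumarins. They were incubated at 37 °C in RPMI 1640 medium (5% CO₂). Viability was measured by MTT.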

T1 sequence (Q9NUW8 whole entry): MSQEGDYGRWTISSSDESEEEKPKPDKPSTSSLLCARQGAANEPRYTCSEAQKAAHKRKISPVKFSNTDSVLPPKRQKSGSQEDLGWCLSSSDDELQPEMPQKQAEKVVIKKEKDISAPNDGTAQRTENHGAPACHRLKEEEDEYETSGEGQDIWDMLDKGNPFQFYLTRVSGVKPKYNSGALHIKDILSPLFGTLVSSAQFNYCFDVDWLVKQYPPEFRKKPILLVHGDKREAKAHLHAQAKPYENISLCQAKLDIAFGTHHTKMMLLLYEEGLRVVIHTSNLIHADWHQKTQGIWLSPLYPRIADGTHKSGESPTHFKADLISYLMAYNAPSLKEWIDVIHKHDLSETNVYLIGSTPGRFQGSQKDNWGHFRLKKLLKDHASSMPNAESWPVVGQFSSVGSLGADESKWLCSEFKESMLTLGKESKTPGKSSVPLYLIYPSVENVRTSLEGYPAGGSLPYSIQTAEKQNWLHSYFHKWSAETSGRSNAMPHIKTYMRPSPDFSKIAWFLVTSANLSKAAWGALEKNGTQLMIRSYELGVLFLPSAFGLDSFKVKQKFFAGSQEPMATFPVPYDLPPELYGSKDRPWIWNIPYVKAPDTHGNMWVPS

In the case of `CC1(C)[C@H]2CC=C(COc3ccc4c5c(c(=O)oc4c3)CCC5)[C@@H]1C2`, the CC50 in data set [1] turned out to be 330 nM. Besides, in data set [2], the IC50 is 1370 nM. In addition, the Activity entry in data set [3] was “Non-Toxic”.
For the compound `CC1(C)[C@@H]2CC=C(COc3ccc4c5c(c(=O)oc4c3)CCC5)[C@H]1C2`, in data set [1], the CC50 amounted to 180 nM. For the same compound, the fold change (FC) in data set [4] stood at 8. The compound further gave an IC50 in data set [2] of 675 nM. In addition, in data set [5] (MCF7 cells expressing Tdp1), the CC50 at 72 h was over 100000 nM. Further, the Activity result in data set [6] is given as “Non-Toxic”.
Regarding `Cc1cc(=O)oc2cc(OCC3=CC[C@H]4C[C@@H]3C4(C)C)ccc12`, the CC50 in data set [1] was 340 nM. In data set [2], this compound yielded an IC50 of 1560 nM. In addition, the Activity entry in data set [5] was “Toxic”; in data set [6], “Non-Toxic”.
On to `COc1cccc(COc2ccc3c(C)cc(=O)oc3c2)c1`, for which, in data set [2], the IC50 was over 10000 nM.
The same measure, in the same setting: the figure for `COc1cc(COc2ccc3c(C)cc(=O)oc3c2)cc(OC)c1OC` is over 10000 nM; for `COc1cc(COc2ccc3c4c(c(=O)oc3c2)CCCC4)cc(OC)c1OC` it is over 10000 nM.
Consider `CC1(C)[C@H]2CC=C(COc3ccc4c5c(c(=O)oc4c3)CCCC5)[C@@H]1C2`, for which the IC50 in data set [2] is 1230 nM. For the same compound, the Activity result in data set [3] is reported as “Non-Toxic”.
Regarding `COc1cc(COc2ccc3c4c(c(=O)oc3c2)CCC4)cc(OC)c1OC`, the IC50 in data set [2] was over 10000 nM.
Turning to `Cc1cc(=O)oc2cc(OCC3=CC[C@@H]4C[C@H]3C4(C)C)ccc12`, the half-maximal cytotoxic concentration (CC50) in data set [1] worked out at 320 nM. This compound also showed an IC50 in data set [2] of 4310 nM. Also, the results for the Activity entry in data set [5] and in data set [6] were “Toxic” and “Non-Toxic”, respectively.
In the case of `CC1(C)[C@H]2CC=C(CCOc3ccc4c5c(c(=O)oc4c3)CCC5)[C@@H]1C2`, the IC50 in data set [2] came out at 1090 nM. In data set [5], the Activity entry is “Dose-dependent effect”.
As for `COc1cccc(COc2ccc3c4c(c(=O)oc3c2)CCCC4)c1`, the half-inhibitory concentration (IC50) in data set [2] was 4930 nM.
In the case of `CC1(C)[C@H]2CC=C(CCOc3ccc4c5c(c(=O)oc4c3)CCCC5)[C@@H]1C2`, the CC50 in data set [1] was 2300 nM. The IC50 in data set [2] worked out at 1450 nM. For the same compound, the Activity result in data set [5] was “Dose-dependent effect”.
Consider `CC1(C)[C@@H]2CC=C(COc3ccc4c5c(c(=O)oc4c3)CCCC5)[C@H]1C2`, for which, in data set [1], the 50% cytotoxic concentration (CC50) was 410 nM. Further, the IC50 in data set [2] was 1200 nM. The Activity entry in data set [3] and in data set [6] was “Non-Toxic” in each case.

What is called CC50 is the concentration that lowers cell viability or growth by half. A word on the IC50: it is the midpoint of a concentration-inhibition curve. A high value points to weaker potency in that assay.
